This is an account of results in PMC9110138 (Biomedicine & Pharmacotherapy, 2022).

Usually pKa stands for the pH at which an ionisable group is half protonated.

In data set [1] the test system is HSA. The settings on record: previous investigation; cited from earlier work.
Data set [2] concerns SARS-CoV-2. The settings on record: cited from earlier work; for effect on viral replication in Calu-3 cells: infected with SARS-CoV-2 at MOI 0.001 for 90 min.
For data set [3], the target named is human recombinant CYP3A4 (Homo sapiens, UniProt P08684). The settings on record: microsomal and recombinant enzyme experiments; cited from earlier work.
Sequence of human recombinant CYP3A4 (P08684 whole entry): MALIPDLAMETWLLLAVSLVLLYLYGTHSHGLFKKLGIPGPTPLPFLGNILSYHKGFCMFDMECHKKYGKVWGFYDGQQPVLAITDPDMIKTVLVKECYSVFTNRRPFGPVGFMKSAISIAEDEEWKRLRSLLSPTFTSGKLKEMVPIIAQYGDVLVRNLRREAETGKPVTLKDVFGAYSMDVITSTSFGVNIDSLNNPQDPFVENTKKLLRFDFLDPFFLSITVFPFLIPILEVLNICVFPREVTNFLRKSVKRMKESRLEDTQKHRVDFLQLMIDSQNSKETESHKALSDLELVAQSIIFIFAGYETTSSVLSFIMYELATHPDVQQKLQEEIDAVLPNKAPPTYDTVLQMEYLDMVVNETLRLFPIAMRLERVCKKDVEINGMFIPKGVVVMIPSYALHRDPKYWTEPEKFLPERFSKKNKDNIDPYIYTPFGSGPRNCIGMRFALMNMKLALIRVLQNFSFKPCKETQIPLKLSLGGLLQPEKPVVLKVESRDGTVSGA
Data set [4] concerns human intestinal epithelial cells. Conditions: up to 50 μM, 24 h cytotoxicity assays; cited from earlier work.
For data set [5], the system named is PHHs. Conditions: up to 50 μM, 24 h cytotoxicity assays; cited from earlier work.
The target in data set [6] is CYP2D6 (Homo sapiens, UniProt P10635). The experiment in a line: Fluorometric CYP2D6 assay in human hepatic microsomes. Format: in vitro ADME. Conditions: MI-1851 50 µM; quinidine 3 µM. Summed up:
(§1)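 Human hepatic microsomes were mixed with assay buffer and NADPH-generating system. They were preincubated 15 min at 37 °C with test compound (added solutions 0–250 µM), reference inhibitor or buffer-only background control. A fluorogenic substrate/NADP+ mixture followed, with final protein 10 µg/well. Fluorescence ex/em was 406/468 nm (CYP1A2), 415/502 nm (CYP2C9) and 390/468 nm (CYP2D6). Results are substrate RFU% as mean ± SEM, n = 3 or 4.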

For data set [7], the target named is T1, CYP1A2 (Homo sapiens, UniProt P05177).
T1 sequence (P05177 1-516): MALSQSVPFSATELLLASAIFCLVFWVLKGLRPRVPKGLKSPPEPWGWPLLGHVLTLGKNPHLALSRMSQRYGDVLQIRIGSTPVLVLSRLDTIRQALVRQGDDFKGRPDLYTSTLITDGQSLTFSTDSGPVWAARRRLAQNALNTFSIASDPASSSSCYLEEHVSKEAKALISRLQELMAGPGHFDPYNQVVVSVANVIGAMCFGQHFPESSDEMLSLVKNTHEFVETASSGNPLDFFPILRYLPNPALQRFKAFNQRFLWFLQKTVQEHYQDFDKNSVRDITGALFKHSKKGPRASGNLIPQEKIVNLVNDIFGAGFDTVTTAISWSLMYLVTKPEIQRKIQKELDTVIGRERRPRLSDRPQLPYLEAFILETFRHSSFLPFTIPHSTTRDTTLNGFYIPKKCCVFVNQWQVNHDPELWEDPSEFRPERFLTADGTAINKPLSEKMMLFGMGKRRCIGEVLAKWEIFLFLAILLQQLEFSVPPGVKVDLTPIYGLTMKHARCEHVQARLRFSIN
Put plainly: Fluorometric CYP1A2 assay in human hepatic microsomes. The settings on record: MI-1851 50 µM; α-naphthoflavone 6 µM. Format: in vitro ADME. Summed up: as §1

Data set [8] deals with T1, CYP1A2. The experiment in a line: CYP1A2 luminescent P450-Glo assay in PHHs. Format: cell-based. Conditions: 2 h; MI-1851 10, 20, 50 and 100 µM; α-naphthoflavone 10 µM. An outline of the steps: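 Cryopreserved primary human hepatocytes were thawed in recovery medium and plated for 6 h in medium with 5% FBS. They were then kept FBS-free on collagen-coated membrane inserts at 37 °C, 5% CO2. Cells were washed in serum-free medium and exposed 2 h to test compound (0–100 µM; freshly diluted from 10 mM DMSO stock). CYP1A2 was read by P450-Glo with luciferin 1A2. Groups were compared by one-way ANOVA/Tukey.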

Data set [9] has as its system SARS-CoV-2 pseudoparticles. The settings on record: cited from earlier work.
For data set [10] the following is noted: canavanine, replacing arginine in P2 and P4; cited from earlier work.
For data set [11], the target named is CYP2C9 (Homo sapiens, UniProt P11712). Put plainly: Fluorometric CYP2C9 assay in human hepatic microsomes. Format: in vitro ADME. Conditions: MI-1851 50 µM; tienilic acid 60 µM. An outline of the steps: as §1
Sequence of CYP2C9 (P11712 whole entry): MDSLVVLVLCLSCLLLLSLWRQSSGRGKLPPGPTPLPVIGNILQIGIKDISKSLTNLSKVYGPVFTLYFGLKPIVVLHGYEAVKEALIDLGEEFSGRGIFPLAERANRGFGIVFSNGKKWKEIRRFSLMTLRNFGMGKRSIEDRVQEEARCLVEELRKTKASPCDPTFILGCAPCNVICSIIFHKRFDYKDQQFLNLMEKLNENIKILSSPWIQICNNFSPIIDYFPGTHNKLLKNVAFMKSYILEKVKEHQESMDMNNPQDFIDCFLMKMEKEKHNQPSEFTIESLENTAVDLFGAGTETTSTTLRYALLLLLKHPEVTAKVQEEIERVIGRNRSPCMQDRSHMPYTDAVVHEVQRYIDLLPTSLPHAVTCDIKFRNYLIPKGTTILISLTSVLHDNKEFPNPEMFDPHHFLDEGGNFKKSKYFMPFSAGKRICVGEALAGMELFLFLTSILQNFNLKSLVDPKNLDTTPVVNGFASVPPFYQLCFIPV

Sequence of CYP2D6 (P10635 whole entry): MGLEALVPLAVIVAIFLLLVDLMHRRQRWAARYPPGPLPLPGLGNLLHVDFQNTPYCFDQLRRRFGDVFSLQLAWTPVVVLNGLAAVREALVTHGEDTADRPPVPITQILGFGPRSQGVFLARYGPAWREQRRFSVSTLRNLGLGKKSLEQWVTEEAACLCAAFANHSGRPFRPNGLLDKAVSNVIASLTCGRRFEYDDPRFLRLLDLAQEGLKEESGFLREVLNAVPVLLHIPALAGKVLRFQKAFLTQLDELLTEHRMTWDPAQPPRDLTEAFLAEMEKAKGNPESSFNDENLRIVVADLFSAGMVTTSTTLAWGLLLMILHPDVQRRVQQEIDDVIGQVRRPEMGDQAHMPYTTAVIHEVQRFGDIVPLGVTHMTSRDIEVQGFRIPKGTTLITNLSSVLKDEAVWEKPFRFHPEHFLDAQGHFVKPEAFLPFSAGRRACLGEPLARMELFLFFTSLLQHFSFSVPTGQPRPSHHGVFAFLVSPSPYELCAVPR

As for `N=C(N)c1cccc(C[C@H](NS(=O)(=O)c2cccc(-c3ccc(Cl)cc3Cl)c2)C(=O)N2CCC(CCN)CC2)c1.O=C(O)C(F)(F)F.O=C(O)C(F)(F)F` [MI-432], the “interactions with HSA” value in data set [1] is recorded as “no or only weak interactions”. Further, in data set [2], the “effect on viral titers in human airway epithelial Calu-3 cells” value is “efficiently reduced” and the “effect on viral replication in Calu-3 cells” value (“effect on viral replication” below) is recorded as “inhibit viral replication”. For the same compound, the “inhibition of CYP3A4” value in data set [3] is “potent inhibitors of CYP3A4 at the nanomolar or low micromolar range”.
With `COc1ccc(-c2cccc(S(=O)(=O)N[C@@H](Cc3cccc(C(=N)N)c3)C(=O)N3CCN(C(=O)NC4CCCCC4)CC3)c2)c(OC)c1` [MI-1900], in data set [1], the “interactions with HSA” value is “no or only weak interactions”. Also, the “damage to human intestinal epithelial cells” value in data set [4] is “did not cause damage”. In data set [2], the “effect on viral titers in human airway epithelial Calu-3 cells” value is reported as “efficiently reduced” and the “effect on viral replication” value is given as “inhibit viral replication”. In data set [3], the “inhibition of CYP3A4” value is “potent inhibitors of CYP3A4 at the nanomolar or low micromolar range”. In addition, in data set [5], the “damage to PHHs” value is “did not cause damage”.
On to `C=C[C@H]1C[N@@]2CC[C@H]1C[C@@H]2[C@@H](O)c1ccnc2ccc(OC)cc12` [quinidine], for which the “effect on human microsomal CYP2D6 activity” value in [6] is “significant inhibition”.
`O=c1cc(-c2ccccc2)oc2c1ccc1ccccc12` [α-naphthoflavone]: the “effect on human microsomal CYP1A2 activity” value in data set [7] was “significant inhibition”. In addition, the “effect on CYP1A2 activity in PHHs” value in data set [8] is “significant inhibitory effects”.
On to aprotinin, for which the “effect on virus replication in vitro” value in [2] (10 µM, 48 h post infection) is “decreased the virus replication”. For the same compound, the “effect on viral replication” value in data set [2] is recorded as “inhibit viral replication”.
With `CCOC(=O)[C@H]1O[C@@H]1C(=O)N[C@@H](CC(C)C)C(=O)NCCC(C)C` [E64d], the “effect on infection with SARS-CoV-2 pseudoparticles” value in data set [9] is given as “could decrease infection”.
Consider `N=C(N)NOCC[C@H](N)C(=O)O` [canavanine], for which, in data set [10], the pKa was 7.04.
With `O=C(O)COc1ccc(C(=O)c2cccs2)c(Cl)c1Cl` [tienilic acid], the “effect on human microsomal CYP2C9 activity” value in [11] was “significant inhibition”.
